Compound activity (PubChem)
This is a sample that favours compounds with a hit; in the whole collection about 4.1% have one here.
hERG protect: hERG rescue from dofetilide block, primary screen, cell-based, CHO-hERG, FluxOR thallium flux, dofetilide IC70 | dofetilide IC70 present | AID 1511, 2009 | Voltage-gated inwardly rectifying potassium channel KCNH2 (Homo sapiens), Q12809 | hit rate 0.51% among 310,000 | activation (rescue from dofetilide block), less the hit threshold, % at 10 µM;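 active = activation above the mean of controls blocked by dofetilide plus 5 SD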;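 also: thallium influx through hERG after potassium depolarization seen as dye fluorescence rise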
KCNK9 block: KCNK9 potassium channel inhibitors, primary screen, HEK293 cells, thallium flux; hit rate 1.2% among 310,000; AID 488922, 2010; B-score at 10 µM; FluxOR thallium flux fluorescence; hits give low values; Potassium channel subfamily K member 9 (Homo sapiens), Q9NPC2;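 active = ratio B-score over 3 SD below the library mean, with starting fluorescence within 5 SD of its mean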;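 also: negative B-score means less thallium flux so channel inhibition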
Cl transport mod: KCC2 cotransporter modulators, thallium flux, primary screen, cell-based, HEK293 KCC2, FluoZin-2 fluorescence, MLSMR | Solute carrier family 12 member 5 (Homo sapiens), Q9H2X9 | KCC2 cells, thallium flux FluoZin-2 fluorescence | B-score of Tl+ flux slope (higher = more flux/activation; lower = inhibition) at 10 µM | hit rate 2.2% among 190,000 | AID 1456, 2008;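 active = thallium flux slope and its plate-corrected score both differing from the plate sample mean at a set confidence after two filtering rounds, in either direction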;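 also: slope of fluorescence scaled to starting intensity during 10 to 20 s after thallium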
Target sequence (Q9H2X9 whole entry, looked up): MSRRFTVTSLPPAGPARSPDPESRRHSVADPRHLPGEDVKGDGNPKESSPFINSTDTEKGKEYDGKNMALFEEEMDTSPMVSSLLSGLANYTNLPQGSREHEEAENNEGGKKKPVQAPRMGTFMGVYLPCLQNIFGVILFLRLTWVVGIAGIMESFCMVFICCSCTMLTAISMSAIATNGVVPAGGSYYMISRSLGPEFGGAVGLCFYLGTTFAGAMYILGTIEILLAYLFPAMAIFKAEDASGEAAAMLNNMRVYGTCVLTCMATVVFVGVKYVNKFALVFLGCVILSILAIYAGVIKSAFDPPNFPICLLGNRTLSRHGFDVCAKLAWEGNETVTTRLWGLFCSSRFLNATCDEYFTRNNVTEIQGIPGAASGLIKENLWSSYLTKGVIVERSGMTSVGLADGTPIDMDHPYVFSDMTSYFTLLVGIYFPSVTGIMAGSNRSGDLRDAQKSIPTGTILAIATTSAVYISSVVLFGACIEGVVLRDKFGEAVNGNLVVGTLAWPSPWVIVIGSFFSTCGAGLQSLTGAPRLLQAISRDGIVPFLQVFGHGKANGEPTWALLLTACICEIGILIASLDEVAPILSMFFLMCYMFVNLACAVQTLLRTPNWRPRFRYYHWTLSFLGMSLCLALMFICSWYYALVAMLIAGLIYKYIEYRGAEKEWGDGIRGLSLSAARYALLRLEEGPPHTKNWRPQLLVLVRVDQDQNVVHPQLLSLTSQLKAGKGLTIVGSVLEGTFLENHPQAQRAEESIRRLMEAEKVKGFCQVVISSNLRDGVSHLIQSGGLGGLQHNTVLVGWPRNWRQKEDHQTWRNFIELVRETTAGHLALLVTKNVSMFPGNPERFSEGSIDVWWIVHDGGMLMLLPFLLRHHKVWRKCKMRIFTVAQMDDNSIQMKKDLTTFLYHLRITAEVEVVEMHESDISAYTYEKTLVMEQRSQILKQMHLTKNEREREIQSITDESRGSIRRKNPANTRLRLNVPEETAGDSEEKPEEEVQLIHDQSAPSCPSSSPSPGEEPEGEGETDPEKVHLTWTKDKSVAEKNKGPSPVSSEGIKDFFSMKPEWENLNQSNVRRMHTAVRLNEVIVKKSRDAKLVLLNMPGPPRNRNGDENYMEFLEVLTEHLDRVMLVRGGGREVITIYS
KCNK3 inh: human KCNK3 channel inhibitors, primary screen, CHO cells, FluxOR thallium flux, B-score; FluxOR fluorescence; hits give low values; B-score at 10 µM; Potassium channel subfamily K member 3 (Homo sapiens), O14649; hit rate 0.84% among 340,000;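 active = B-score under library mean minus 4 SD, starting fluorescence ratio at most library mean plus 5 SD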;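 also: more negative B-score means stronger inhibition of thallium flux through KCNK3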
KCNQ1 block: inhibitors of human KCNQ1 channel, primary screen, cell-based, thallium flux, high-throughput; AID 2642, 2010; CHO-K1 KCNQ1, FluxOR thallium flux fluorescence; hits give high values; hit rate 1.3% among 310,000; Potassium voltage-gated channel subfamily KQT member 1 (Homo sapiens), P51787; B-score at 10 µM;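 active = compounds whose thallium flux B-score, printed positive for inhibition, exceeds three library SD while starting fluorescence stays within three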;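 also: channel opened by potassium depolarization with thallium stimulus after 20 min compound exposure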
KCNQ1 act: potentiators or activators of KCNQ1 channel, primary screen, cell-based, thallium flux, high-throughput; AID 2648, 2010; CHO-K1 KCNQ1, thallium flux FluxOR fluorescence; hits give high values; Potassium voltage-gated channel subfamily KQT member 1 (Homo sapiens), P51787; hit rate 0.35% among 310,000; B-score at 10 µM;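 active = fluorescence ratio B-score, a plate-corrected score, at least three library SD, with initial intensity B-score within 5 SD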
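assay system = CHO-K1 cells stably expressing KCNQ1 | medium = assay buffer, equal DMSO in all wells | timing = 37 °C overnight plating, 90-min dark dye load, 20-min compound pretreatment | measured by = kinetic FluxOR thallium fluorescence, 10-s 1-Hz baseline, 110-s post-stimulus read | measure = fluorescence change relative to baseline, converted to B score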
KCC2 sec1: KCC2 modulators in sodium-free buffer, confirmation, cell-based, HEK293 KCC2, thallium flux, secondary assay | shares compounds with Cl transport mod | FluoZin2 fluorescence; hits give high values | normalised thallium flux (F/F0 slope) at 10 µM | hit rate 15% among 3,700 | AID 1713, 2009;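 active = thallium flux slope above the same plate's solvent-only control mean plus 3 SD; inconclusive = the two replicate wells disagree; inactive = no significant difference from solvent-only control wells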
KCC2 bumet counter: thallium flux persisting under bumetanide in KCC2 cells, confirmation, counter-screen for KCC2 modulator project, cell-based, HEK293 KCC2, FluoZin2, secondary assay 3; HEK293-KCC2 + bumetanide/ouabain; hits give high values; shares compounds with Cl transport mod; hit rate 49% among 3,700; normalized thallium flux at 10 µM;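 active = thallium entry rate above the same plate's blocked-transporter control wells by more than 3 SD; inconclusive = the two repeat wells disagree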;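 also: raw slope of fluorescence over initial fluorescence between 10 and 20 s after thallium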
KCC2 sec2: KCC2 modulators without ouabain present, confirmation, cell-based, HEK293 KCC2, thallium flux, FluoZin2, secondary assay 2; shares compounds with Cl transport mod; thallium flux FluoZin2 fluorescence; actives lie on both sides; F/F0 rise rate, 10–20 s post-thallium; normalized thallium flux at 10 µM; hit rate 23% among 3,700; AID 1715, 2009;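 active = thallium flux slope more than 3 SD above or below the plate's solvent-only control mean, mostly below; inconclusive = the two repeat wells disagreed; inactive = no significant shift from solvent-only controls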
HEK293 Tl flux: thallium flux modulation in parental HEK cells, confirmation, counter-screen for KCC2 modulator project, cell-based, counterscreen 1; shares compounds with Cl transport mod; HEK293 parental cells, thallium flux FluoZin2, ouabain; baseline-ratio fluorescence slope, 10–20 s after thallium; thallium flux rate (normalised fluorescence) at 10 µM; hit rate 46% among 3,700;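 active = thallium flux rate significantly above the same plate's solvent-only control wells, beyond their mean plus 3 SD; inconclusive = the two replicate wells gave conflicting results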
KCC2 ouabain: KCC2 inhibitors and activators, ouabain retest, confirmation, HEK-KCC2 cells; hit rate 48% among 3,700; shares compounds with Cl transport mod; raw Tl+ flux slope (below DMSO = inhibition, above = activation) at 10 µM; AID 1717, 2009; HEK293-KCC2, thallium flux FluoZin2 fluorescence; bidirectional: low = inhibitor, high = activator;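 active = thallium flux slope beyond 3 SD from same-plate DMSO control mean in most replicates, usually higher, sometimes lower; inconclusive = repeat tests gave conflicting results; inactive = no significant difference from controls in most replicates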;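 also: slope of initial-normalized fluorescence between seconds 10 and 20 after thallium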
HEK counter2: native HEK Tl+ uptake effects, second counter-screen – HEK cells, counterscreen 2, counter-screen for KCC2 modulator project, confirmation | shares compounds with Cl transport mod | HEK293 parental, thallium flux FluoZin-2 fluorescence slope | thallium flux slope at 10 µM | hit rate 33% among 3,700;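 active = thallium flux slope above the same plate's solvent-control mean plus 3 SD in both duplicate wells; inconclusive = duplicate wells that disagreed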;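 also: run without ouabain in cells lacking the KCC2 cotransporter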
Each line names hits and unclear results; the compound was inactive in the other large screens (follow-up assays come after a bar, where shown).

Cc1cccc(NC(=O)Nc2ccc(C)c(C)c2)n1	Cl transport mod 5.69 | KCC2 sec1 inactive | KCC2 bumet counter inactive | KCC2 sec2 inactive | HEK293 Tl flux inactive | KCC2 ouabain inactive | HEK counter2 inactive
Cc1ccc(CNC(=S)N2CCOCC2)cc1	none
Cc1ccc(-n2cc(-c3ccc([N+](=O)[O-])cc3)[nH]c2=S)c(C)c1	hERG protect 7.2, Cl transport mod 26 | KCC2 sec1 inconclusive | KCC2 bumet counter 0.099 | KCC2 sec2 0.077 | HEK293 Tl flux 0.086 | KCC2 ouabain 0.081 | HEK counter2 0.055
COc1ccc(-c2nn(-c3ccccc3)cc2/C=C/C(=O)O)cc1[N+](=O)[O-]	none
CCOc1ccc(-n2cc(-c3ccccc3)c3c(=O)[nH]cnc32)cc1	none
Cc1cccc(/C=N/NC(=O)C(C)Nc2cccc3ccccc23)n1 (centres undefined)	none (no result: Cl transport mod) | KCC2 sec1 inactive | KCC2 bumet counter inactive | KCC2 sec2 inactive | HEK293 Tl flux inactive | KCC2 ouabain inactive | HEK counter2 inactive
N#CC1C(=O)NC(=O)C(C#N)C12CCCC(C(F)(F)F)C2 (centres undefined)	none (no result: hERG protect, KCNK9 block, Cl transport mod, KCNQ1 block, KCNQ1 act)
O=C(CCN=C1NS(=O)(=O)c2ccccc21)OCc1nnc(-c2ccc([N+](=O)[O-])cc2)o1	none (no result: hERG protect, KCNK9 block, Cl transport mod, KCNQ1 block, KCNQ1 act)
CCOC(=O)C1=C(C)NC(C)=C(C(=O)OCC)C1C(=O)OCC(=O)NCc1ccc(F)cc1	none (no result: hERG protect, KCNK9 block, Cl transport mod, KCNQ1 block, KCNQ1 act)
S=C(NCc1ccccc1Cl)Nc1ccccc1Cl	Cl transport mod 6.1 | KCC2 sec1 inactive | KCC2 bumet counter 0.012 | KCC2 sec2 inactive | HEK293 Tl flux inactive | KCC2 ouabain inconclusive | HEK counter2 inactive
C=CCn1nc([N+](=O)[O-])nc1Sc1cccc2cccnc12	Cl transport mod 11.8 | KCC2 sec1 0.0146 | KCC2 bumet counter 0.0602 | KCC2 sec2 inactive | HEK293 Tl flux 0.0183 | KCC2 ouabain 0.0363 | HEK counter2 0.0112
CC(Sc1cnccn1)C(=O)O (centres undefined)	none
Cc1ccc2c(c1)N(CC(=O)NC1CCCCC1C)C(=O)CO2 (centres undefined)	none
CSCCC(=O)N1CCCC(CNC(=O)c2ccc(-c3ccccc3)cc2)C1 (centres undefined)	Cl transport mod -5.83 | KCC2 sec1 inactive | KCC2 bumet counter inactive | KCC2 sec2 0.0214 | HEK293 Tl flux inactive | KCC2 ouabain 0.0134 | HEK counter2 inactive
CC12CCC(C(=NO)C1=O)C2(C)C (centres undefined)	none (no result: hERG protect, KCNK9 block, Cl transport mod, KCNQ1 block, KCNQ1 act)
COC(=O)c1sccc1NC(=O)CSc1ccccc1NS(=O)(=O)c1ccc(Br)cc1	Cl transport mod 3.53 | KCC2 sec1 inactive | KCC2 bumet counter 0.0128 | KCC2 sec2 inactive | HEK293 Tl flux 0.0157 | KCC2 ouabain inactive | HEK counter2 0.0126
COc1ccc(S(=O)(=O)NCCOc2ccccc2)cc1OC	none
COc1ccc(C)cc1S(=O)(=O)Nc1cc(Cl)ccc1Cl	Cl transport mod 8.97 | KCC2 sec1 inactive | KCC2 bumet counter 0.0131 | KCC2 sec2 inactive | HEK293 Tl flux 0.012 | KCC2 ouabain inactive | HEK counter2 0.0133
CCc1c(O)nc(SCc2ccccc2)n(C(C)CC)c1=O (centres undefined)	none
Cn1nnc(NCc2cc(Br)ccc2OCc2cccs2)n1	none (no result: Cl transport mod) | KCC2 sec1 inactive | KCC2 bumet counter inactive | KCC2 sec2 0.0261 | HEK293 Tl flux inactive | KCC2 ouabain inconclusive | HEK counter2 inactive
CCc1cc(=O)oc2c3c(cc(OCC(=O)N[C@H](C(=O)O)[C@H](C)CC)c12)OC(C)(C)CC3	none (no result: Cl transport mod)
Cc1nc(NCc2cccnc2)c2c3c(sc2n1)CC(C)CC3 (centres undefined)	hERG protect 51.5, Cl transport mod 59.5, KCNQ1 act 38 | KCC2 sec1 0.0364 | KCC2 bumet counter 0.158 | KCC2 sec2 0.0383 | HEK293 Tl flux 0.0968 | KCC2 ouabain 0.0865 | HEK counter2 0.0345
COc1cc(C(=O)Nc2nnc(C3=COCCO3)o2)cc(OC)c1OC	none (no result: Cl transport mod)
CN1CCN(S(=O)(=O)c2ccc(-c3ccc(Cl)cc3)cc2)CC1	none (no result: Cl transport mod) | KCC2 sec1 inactive | KCC2 bumet counter inactive | KCC2 sec2 inactive | HEK293 Tl flux inactive | KCC2 ouabain 0.017 | HEK counter2 inactive
S=c1[nH]nc(-c2cccc(Cl)c2)n1Cc1ccccc1	Cl transport mod 3.96 | KCC2 sec1 0.0148 | KCC2 bumet counter 0.0436 | KCC2 sec2 inactive | HEK293 Tl flux inconclusive | KCC2 ouabain 0.0382 | HEK counter2 inconclusive
Cc1ccc2c(c1)nnn2C1CCN(S(=O)(=O)c2cccc(S(=O)(=O)N(C)C)c2)CC1	none (no result: Cl transport mod) | KCC2 sec1 inactive | KCC2 bumet counter inactive | KCC2 sec2 inconclusive | HEK293 Tl flux inactive | KCC2 ouabain inconclusive | HEK counter2 inactive
COc1ccc(OC)c(NC(=O)c2ccc3c(c2)OCO3)c1	none (no result: Cl transport mod)
